# A selection: hits, their analogues and other compounds. The true share with any hit is near 4.6%.
# Arr AP2 block: inhibitors of beta-arrestin/AP2 binding, primary screen, biochemical, GPCR trafficking, flow cytometry; inhibition, % at 10 µM; FITC-arrestin peptide / GST-AP2 beads; AP2 beta2 appendage carries R879A mutation; actives 0.31% (n = 340,000); AID 504490, 2011; beta-arrestin 1 C-terminal peptide binding to AP2 beta2-adaptin appendage (human);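 active = inhibition above a set limit, near 3 SD of compounds lacking own fluorescence, cut at about 54% in these data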;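 also: plate controls were DMSO wells for no effect and 5 µM unlabelled arrestin peptide for full effect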
#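 system = GST-tagged AP2 beta2-adaptin appendage (R879A) on 4 µm glutathione beads | reagent = FITC-labelled arrestin peptide probe, 50 nM final | schedule = compound with beads 12 min RT, then probe 1 h RT | signal = HyperCyt-sampled flow cytometry, FL1 channel, ex 488/em 535 nm | read-out = percent response from loss of bead-bound FITC fluorescence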
# Pemphigus Ab inh: inhibitors of pemphigus antibody binding to DSG3, primary screen, biochemical, bead-based, flow cytometry, scFv-GFP; Desmoglein-3 (Homo sapiens), P32926; DSG3-coupled beads, scFv-anti-DSG3-GFP binding; active compounds read low; binding (percent of control), % at 10 µM; actives 0.48% (n = 310,000);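 active = binding more than 3 SD below its plate's average and above zero; inconclusive = below that plate limit but binding exactly zero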;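 also: hits lower antibody fragment binding to DSG3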
# NLRP3 yeast inh: NALP3 inflammasome inhibitors in reconstituted yeast, primary screen, luminescence, uHTS | Yeast reconstituted NLRP3/ASC/caspase-1, beta-gal luminescence, 24 h | inhibition, % at 10 µM | actives 0.39% (n = 330,000) | AID 2825, 2010;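 active = inhibition of 50% or more; inactive = inhibition below 50%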;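 also: plate controls were induced DMSO wells for no effect and uninduced yeast grown without galactose for full effect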
# PolyA inh: polyadenylation inhibitors in yeast reporter cells, primary screen, luminescence, S. cerevisiae. AID 1875, 2009. activity score, % at 12 µM. actives 0.02% (n = 300,000). S. cerevisiae SKY197-pL101 polyadenylation reporter, beta-gal luminescence; efflux-impaired pdr1/pdr3 knockout yeast; score 100 = 6 SD above DMSO;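 active = lowest replicate activity score at least 50, where 100 means six control SD above control mean; inconclusive = lowest score under 50 but half or more replicates reach 50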;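 also: yeast exposed to compound for 9 h at 30 °C; higher score means more reporter readthrough which indicates perturbed polyadenylation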
# NALP1 yeast inh: NALP1 inflammasome inhibitors in reconstituted yeast, colorimetric, S. cerevisiae, triplicate retest; actives 0.61% (n = 280,000); S. cerevisiae NALP1/ASC/caspase-1 growth, X-gal OD620, 72 h; AID 2071, 2009; inhibition, % at 10 µM; in the data active = inhibition mostly above about 24%, no sharp cut-off; inactive = mostly below about 32%
# ALR inh: inhibitors of human ALR sulfhydryl oxidase, primary screen, biochemical, H2O2 detection, HRP-luminol luminescence, single point; purified ALR, DTT oxidation; inhibition, % (concentration not given with the values); actives 3.8% (n = 290,000);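 active = mean replicate inhibition above about 79%, with every replicate also reaching it, limit read from the data; inconclusive = only one of the two criteria met; inactive = mean below limit and not every replicate reaching it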
# An asterisk follows results filed as active; ? = inconclusive; / = no result given.
SMILES,Arr AP2 block,Pemphigus Ab inh,NLRP3 yeast inh,PolyA inh,NALP1 yeast inh,ALR inh
CCCN1C(=O)c2ccc(C(=O)Nc3cc(C)ccc3O)cc2C1=O,28,105,9,0,32,-2
COc1cccc(-c2nc(NCc3ccco3)c3ccccc3n2)c1O,-1,64*,12,-12,2,/
CCOc1ccc(NS(=O)(=O)c2cccc(C(=O)N3CCN(C/C=C/c4ccccc4)CC3)c2)cc1,-5,/,/,/,/,/
CC(=O)c1ccc(C(=O)N2CCC(CO)(Cc3cccc(C(F)(F)F)c3)CC2)cc1,6,103,12,15,-12,-4
Cc1ccc(-c2ccc(CCC(=O)O)n2-c2ccc(O)cc2)cc1,-4,108,21,-3,0,87*
CCCCC(=O)NC(=S)Nc1cccc(C(=O)O)c1,-18,105,15,0,-11,1
CCN(CC)CCn1c(SCC(=O)Nc2ccc(F)cc2)nc2c(sc3ccccc32)c1=O,/,/,15,-6,2,99*
Cc1ccc(C)c(C(=O)NC2CC(C)(C)NC(C)(C)C2)c1,2,105,30,17,1,/
COc1ccc(-c2[nH]c(-c3ccc(C)cc3)nc2SCC(=O)NC2CCCC2)cc1,-1,104,15,18,6,31
Cc1ccc(C(=O)OCC(=O)Nc2cccc(S(=O)(=O)NC3=NCCCCC3)c2)c(C)c1,-4,74*,-1,0,20,-29
O=C1CCCN1CCC(=O)N1CCCC(N2CCN(c3ccccc3F)CC2)C1 (stereo not given),0,112,10,-14,13,7
COc1cc(/C=N\NC(=O)c2ccc(-c3ccccc3)cc2)cc(OC)c1OC(C)=O,23,110,20,/,10,-2
Cc1oc(-c2ccccc2F)nc1CS(=O)CC(=O)NCc1ccccn1 (stereo not given),24,100,-8,3,-9,99*
CN(C)c1ccc(C(=O)N2CCCC(N3CCN(Cc4ccc5c(c4)OCO5)CC3)C2)cc1 (stereo not given),24,94,9,-11,13,97*
COc1cccc(Nc2nc(NCCO)c3ccccc3n2)c1,-12,100,11,-6,23,-10
O=S(=O)(c1cccs1)n1cnc2ccccc21,3,119,16,28,6,97*
Nn1c(SCC(=O)Nc2ccc(Oc3ccccc3)cc2)nnc1C1CC1,-6,99,7,-4,4,28
Cc1cc(CSc2nc(C)cc(=O)[nH]2)c2ncccc2c1,30,92,25,-5,4,/
Cc1cccc(NC(=O)CN(C2=NC3CS(=O)(=O)CC3S2)c2ccccc2F)c1 (stereo not given),0,112,1,3,10,99*
c1ccc(N2CCOCCOCCOCCOCC2)cc1,19,/,21,11,15,99*
Cc1cc2nc(-c3ccc(SCC(=O)N4CCc5ccccc54)nc3)[nH]c2cc1C,-5,98,-14,6,24*,-5
CCOC(=O)N1CCC(NC(=O)c2cc(S(=O)(=O)N3CCC4(CC3)OCCO4)ccc2F)CC1,2,103,-8,-17,8,99*
COCCNC(=S)N1CCc2cc(OC)c(OC)cc2C1COc1ccc(F)cc1 (stereo not given),31,94,2,5,-10,-2
CC1CCCCN1c1nnc(N)s1 (stereo not given),0,100,-9,15,9,53
COc1ccccc1CN1CCN(Cc2nc(-c3cccs3)no2)CC1,-2,94,11,?,22*,-2
SMILES,Arr AP2 block,Pemphigus Ab inh,NLRP3 yeast inh,PolyA inh,NALP1 yeast inh,ALR inh
COc1ccc(/C=N/NC(=O)c2cccnc2)cc1CSc1ccccn1,-20,103,-4,16,24,99*
O=C(COC(=O)/C=C/c1cnc2ccccc2n1)NCC(F)(F)F,-5,103,4,4,0,91*
CCOC(=O)N1CCC(NC(=O)CS(=O)(=O)Cc2nc(-c3cccc(OC)c3)oc2C)CC1,33,127,3,-1,10,99*
Cc1nnc(NS(=O)(=O)c2ccc(Br)cc2)s1,-3,120,16,13,5,7
CC(NS(C)(=O)=O)C(c1cccs1)N1CCN(c2ccccc2)CC1 (stereo not given),9,100,-1,-3,10,99*
COc1cc(/C=N/NC(=O)c2cc[n+]([O-])cc2)ccc1O,-8,/,-24,0,-23,99*
CCOC(=O)c1c(NC(=O)c2ccccc2C(=O)O)sc2c1CCCC2,-3,68*,19,-5,14,/
COc1ccc(OCCCC(=O)Nc2ccc3c(c2)OCCO3)cc1,1,81,33,21,7,-4
Cn1c(CNC(=O)C(Cc2ccccc2)NC(=O)c2ccccc2F)cc(=O)n(C)c1=O (stereo not given),3,97,-5,13,24,1
C=CCn1c(NCc2cc(C)ccc2O)nc2ccccc21,-7,101,10,1,-18,98*
CC1CCCCC1N(C)C1CCN(C(=O)CNC(=O)/C=C/c2cccc(Cl)c2)CC1 (stereo not given),13,104,9,4,20,-6
COc1ccc([C@@H]2C[C@H]3[C@@H](CN2S(=O)(=O)c2ccccc2)C(=O)C[C@@H](c2cccc4ccccc24)N3S(=O)(=O)c2ccc(C)cc2)cc1,/,97,/,/,/,/
COc1cccc(N2CCN(C(=S)Nc3cc(C)cc(C)c3)CC2)c1,16,82,-82,18,-6,7
O=C(CSCc1ccc(Cl)cc1Cl)Nc1ccc(O)cc1C(=O)O,7,101,16,?,-8,98*
Cc1ccc(C)c(NC(=O)CN(C)C(=O)c2ccc3[nH]c4c(c3c2)CC(C)CC4)c1 (stereo not given),-3,96,12,-4,/,0
CN(C)S(=O)(=O)c1cccc(-c2cn3cc(Cl)ccc3n2)c1,39,96,-79,-22,-2,98*
CC(C)Cn1c(N)c(C(=O)COC(=O)c2cc3ccccc3cc2O)c(=O)n(C)c1=O,0,/,-1,/,/,-17
CCOc1ccc(-c2nc(CSCC(=O)NCCCN3CCCC3=O)c(C)o2)cc1,3,100,10,-5,12,99*
O=c1c2ccccc2sn1-c1ccc(F)cc1,18,42*,3,/,/,19
CCOC(=O)c1sc(NC(=O)CN2CC(C)OC(C)C2)nc1C (stereo not given),-3,108,10,6,8,/

# Screening results: PubChem BioAssay, several laboratories
